Test [1] has as its target T1, Carbonic anhydrase 9 (Homo sapiens, UniProt Q16790). As to the kind of experiment: Binding affinity to human recombinant CA9 catalytic domain assessed as association rate constant after 30 secs by surface plasmon resonance assay. Put shortly:
(§1)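 SPR kinetics at 25 °C on amine-coupled isozyme surfaces, with immobilization protein level and acetate coupling pH set per isozyme. Running buffer PBST, pH 7.4, with 2 % DMSO. Ligands run as 2-fold series from 15.6 to 2000 nM at 30 or 90 µL/min, with 30 s association and 180 s dissociation.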
On the technique in general: SPR reads the build-up and loss of mass on a sensor chip optically.

For test [2], the target named is T2, Carbonic anhydrase 12 (Homo sapiens, UniProt O43570). As to the kind of experiment: Binding affinity to human recombinant CA12 catalytic domain by fluorescence-based thermal shift assay.
T2 sequence (O43570 whole entry, the tested form may be a part): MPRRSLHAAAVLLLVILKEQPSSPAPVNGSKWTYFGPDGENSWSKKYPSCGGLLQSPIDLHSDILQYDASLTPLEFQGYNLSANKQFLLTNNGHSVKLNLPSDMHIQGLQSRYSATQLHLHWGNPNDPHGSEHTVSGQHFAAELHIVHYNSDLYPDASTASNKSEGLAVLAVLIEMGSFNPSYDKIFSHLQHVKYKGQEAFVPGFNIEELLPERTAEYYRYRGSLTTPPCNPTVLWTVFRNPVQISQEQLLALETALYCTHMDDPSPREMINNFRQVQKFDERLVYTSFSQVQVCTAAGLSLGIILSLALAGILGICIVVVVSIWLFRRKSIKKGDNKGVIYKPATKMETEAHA
Test [3] deals with T3, Carbonic anhydrase 1 (Homo sapiens, UniProt P00915). As to the kind of experiment: Binding affinity to human recombinant CA1 expressed in Escherichia coli by fluorescence-based thermal shift assay.
Target sequence in this assay (P00915 whole entry): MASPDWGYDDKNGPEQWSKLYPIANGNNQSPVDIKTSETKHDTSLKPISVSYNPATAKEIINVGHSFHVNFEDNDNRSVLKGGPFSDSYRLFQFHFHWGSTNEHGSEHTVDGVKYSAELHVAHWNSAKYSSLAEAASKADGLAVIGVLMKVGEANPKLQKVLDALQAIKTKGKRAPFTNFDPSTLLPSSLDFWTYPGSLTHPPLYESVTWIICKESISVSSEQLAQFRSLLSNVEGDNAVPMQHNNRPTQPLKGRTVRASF
The target of test [4] is T4, Carbonic anhydrase 7 (Homo sapiens, UniProt P43166). The test can be described thus: Reversible binding affinity to human recombinant CA7.
T4 sequence (P43166 whole entry, the tested form may be a part): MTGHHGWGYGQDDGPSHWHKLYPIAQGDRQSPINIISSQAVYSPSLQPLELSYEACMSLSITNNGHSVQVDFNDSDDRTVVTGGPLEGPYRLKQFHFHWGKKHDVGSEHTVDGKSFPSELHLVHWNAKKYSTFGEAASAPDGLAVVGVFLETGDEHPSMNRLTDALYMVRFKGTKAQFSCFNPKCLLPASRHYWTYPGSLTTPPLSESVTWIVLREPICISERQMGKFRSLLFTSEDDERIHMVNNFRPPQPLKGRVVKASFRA
Test [5] deals with T2, Carbonic anhydrase 12. The test can be described thus: Binding affinity to human recombinant CA12 catalytic domain after 30 secs by surface plasmon resonance assay.
The target of test [6] is T1, Carbonic anhydrase 9. The test can be described thus: Binding affinity to human recombinant CA9 catalytic domain by fluorescence-based thermal shift assay.
Test [7] has as its target T5, Carbonic anhydrase 13 (Homo sapiens, UniProt Q8N1Q1). As to the kind of experiment: Slow rate dissociation at human recombinant CA13 after 30 sec by surface plasmon resonance assay. The gist of the method: as §1
Target sequence in this assay (Q8N1Q1 whole entry, looked up): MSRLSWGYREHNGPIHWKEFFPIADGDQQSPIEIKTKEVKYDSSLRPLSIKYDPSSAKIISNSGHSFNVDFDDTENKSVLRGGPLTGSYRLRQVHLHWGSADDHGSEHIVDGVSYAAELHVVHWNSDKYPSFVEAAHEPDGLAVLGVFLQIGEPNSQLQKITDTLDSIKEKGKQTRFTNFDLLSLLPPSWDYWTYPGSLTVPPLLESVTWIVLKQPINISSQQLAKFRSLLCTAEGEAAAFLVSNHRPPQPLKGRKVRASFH
For test [8], the target named is T6, Carbonic anhydrase 2 (Homo sapiens, UniProt P00918). The test can be described thus: Binding affinity to human recombinant CA2 expressed in Escherichia coli by fluorescence-based thermal shift assay.
Test [9] has as its target T1, Carbonic anhydrase 9. As to the kind of experiment: Binding affinity to human recombinant CA9 catalytic domain after 30 secs by surface plasmon resonance assay. Put shortly:
(§2)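 SPR kinetics at 25 °C on amine-coupled isozyme surfaces, with immobilization protein level and acetate coupling pH set per isozyme. Running buffer PBST, pH 7.4, with 2 % DMSO.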

Test [10] concerns the target T4, Carbonic anhydrase 7. As to the kind of experiment: Binding affinity to human recombinant CA7 by fluorescence-based thermal shift assay.
The target in test [11] is T5, Carbonic anhydrase 13. The test can be described thus: Binding affinity to human recombinant CA13 by fluorescence-based thermal shift assay.
Target sequence in this assay (Q8N1Q1 whole entry): as the sequence (Q8N1Q1 whole entry, looked up) above
For test [12], the target named is T2, Carbonic anhydrase 12. As to the kind of experiment: Binding affinity to human recombinant CA12 catalytic domain assessed as dissociation rate constant after 30 secs by surface plasmon resonance assay.
Test [13] concerns the target T4, Carbonic anhydrase 7. The test can be described thus: Slow rate dissociation at human recombinant CA7 after 30 sec by surface plasmon resonance assay. The gist of the method: as §1
Test [14] concerns the target T4, Carbonic anhydrase 7. The test can be described thus: Binding affinity to human recombinant CA7 after 30 secs by surface plasmon resonance assay.
Test [15] addresses T1, Carbonic anhydrase 9. The test can be described thus: Binding affinity to human recombinant CA9 catalytic domain assessed as association rate constant at pH 6 by surface plasmon resonance assay. The gist of the method: (§3)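 pH-dependence SPR on CA IX or CA XII catalytic domain surfaces, using a denatured-protein reference. Buffers were 50 mM sodium phosphate, 150 mM NaCl, 0.05 % Tween-20 and 2 % DMSO at pH 6.0, 7.0 or 8.0. Ligands ran as 2-fold series (62.5–2000 or 31.3–1000 nM) with 60 s injection and 90–360 s dissociation. Triplicates used a new surface each time. KD = kd/ka from the kinetic fit.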

The target in test [16] is T1, Carbonic anhydrase 9. The test can be described thus: Binding affinity to human recombinant CA9 catalytic domain assessed as dissociation constant calculated from kinetic parameters at pH 7 by surface plasmon resonance assay. Put shortly: as §3
Test [17] concerns the target T1, Carbonic anhydrase 9. The test can be described thus: Binding affinity to human recombinant CA9 catalytic domain assessed as dissociation rate constant at pH 8 by surface plasmon resonance assay. Put shortly: as §3
The target of test [18] is T4, Carbonic anhydrase 7. The test can be described thus: Binding affinity to human recombinant CA7 assessed as dissociation rate constant after 30 secs by surface plasmon resonance assay.
The target of test [19] is T1, Carbonic anhydrase 9. The test can be described thus: Binding affinity to human recombinant CA9 catalytic domain assessed as dissociation rate constant at pH 6 by surface plasmon resonance assay. Put shortly:
as §3

Test [20] has as its target T1, Carbonic anhydrase 9. The test can be described thus: Binding affinity to human recombinant CA9 catalytic domain assessed as association rate constant at pH 8 by surface plasmon resonance assay. Put shortly:
as §3

Test [21] has as its target T1, Carbonic anhydrase 9. As to the kind of experiment: Binding affinity to human recombinant CA9 catalytic domain assessed as dissociation constant calculated from kinetic parameters at pH 8 by surface plasmon resonance assay. The gist of the method: as §3
Test [22] deals with T1, Carbonic anhydrase 9. As to the kind of experiment: Binding affinity to human recombinant CA9 catalytic domain assessed as association rate constant at pH 7 by surface plasmon resonance assay. Put shortly:
as §3

The target in test [23] is T1, Carbonic anhydrase 9. The test can be described thus: Binding affinity to human recombinant CA9 catalytic domain assessed as dissociation constant calculated from kinetic parameters at pH 6 by surface plasmon resonance assay. Put shortly: as §3
In test [24] the target is T1, Carbonic anhydrase 9. As to the kind of experiment: Binding affinity to human recombinant CA9 catalytic domain assessed as dissociation rate constant at pH 7 by surface plasmon resonance assay. The gist of the method: as §3
Test [25] concerns the target T2, Carbonic anhydrase 12. As to the kind of experiment: Binding affinity to human recombinant CA12 catalytic domain assessed as dissociation constant calculated from saturation signal at pH 7 by surface plasmon resonance assay.
Test [26] addresses T2, Carbonic anhydrase 12. As to the kind of experiment: Binding affinity to human recombinant CA12 catalytic domain assessed as dissociation constant calculated from saturation signal at pH 8 by surface plasmon resonance assay.
Test [27] addresses T2, Carbonic anhydrase 12. The test can be described thus: Binding affinity to human recombinant CA12 catalytic domain assessed as dissociation constant calculated from saturation signal at pH 6 by surface plasmon resonance assay.
Test [28] has as its target T2, Carbonic anhydrase 12. The test can be described thus: Slow rate dissociation at human recombinant CA12 catalytic domain after 30 sec by surface plasmon resonance assay. The gist of the method:
as §1

The target of test [29] is T1, Carbonic anhydrase 9. The test can be described thus: Slow rate dissociation at human recombinant CA9 catalytic domain after 30 sec by surface plasmon resonance assay. Put shortly:
as §1

Test [30] addresses T5, Carbonic anhydrase 13. The test can be described thus: Binding affinity to human recombinant CA13 after 30 secs by surface plasmon resonance assay.
Target sequence in this assay (Q8N1Q1 whole entry): as the sequence (Q8N1Q1 whole entry, looked up) above
Test [31] deals with T6, Carbonic anhydrase 2. As to the kind of experiment: Binding affinity to human recombinant CA2 expressed in Escherichia coli after 30 secs by surface plasmon resonance assay.
Test [32] concerns the target T3, Carbonic anhydrase 1. As to the kind of experiment: Binding affinity to human recombinant CA1 expressed in Escherichia coli assessed as dissociation rate constant after 30 secs by surface plasmon resonance assay. Put shortly: as §2
Target sequence in this assay (P00915 whole entry): as the sequence (P00915 whole entry) above
Test [33] has as its target T3, Carbonic anhydrase 1. As to the kind of experiment: Binding affinity to human recombinant CA1 expressed in Escherichia coli after 30 secs by surface plasmon resonance assay. The gist of the method: as §2
Target sequence in this assay (P00915 whole entry): as above
Test [34] deals with T6, Carbonic anhydrase 2. The test can be described thus: Binding affinity to human recombinant CA2 expressed in Escherichia coli assessed as dissociation rate constant after 30 secs by surface plasmon resonance assay.
Test [35] deals with T3, Carbonic anhydrase 1. As to the kind of experiment: Binding affinity to human recombinant CA1 expressed in Escherichia coli assessed as association rate constant after 30 secs by surface plasmon resonance assay. The gist of the method:
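Full-length enzyme amine-coupled to a carboxymethyl-dextran chip (75 µg/mL in 10 mM sodium acetate pH 5, about 6000 RU). SPR at 25 °C in PBST pH 7.4 with 2% DMSO. Ligands injected as 2-fold series, 15.6–2000 nM, at 30 or 90 µL/min. Association 30 s, dissociation 180 s. Regeneration with 200 µM sulphanilamide. ka from non-linear fit to a one-step binding model with mass transport.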
Target sequence in this assay (P00915 2-261 limits assumed): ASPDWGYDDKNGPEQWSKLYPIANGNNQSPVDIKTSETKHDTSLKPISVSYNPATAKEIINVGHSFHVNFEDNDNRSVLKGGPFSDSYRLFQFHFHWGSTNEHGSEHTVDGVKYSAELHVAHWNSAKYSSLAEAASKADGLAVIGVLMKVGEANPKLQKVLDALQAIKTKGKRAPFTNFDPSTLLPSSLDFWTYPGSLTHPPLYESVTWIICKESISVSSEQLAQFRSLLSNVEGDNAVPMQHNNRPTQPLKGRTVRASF

For test [36], the target named is T1, Carbonic anhydrase 9. As to the kind of experiment: Binding affinity to human recombinant CA9 catalytic domain assessed as dissociation rate constant after 30 secs by surface plasmon resonance assay. Put shortly:
as §2

pKd: −log10 of the molar value. Calls of active or inactive are those of the source. The calls are words filed in the database; no cut-off is given here.

Regarding `CC(C)(C)Nc1c(F)c(S(N)(=O)=O)c(F)c(F)c1S(=O)(=O)CCc1ccccc1`, the K at Carbonic anhydrase 9 [1] was found to be 7 ×10⁵ /M/s. Besides, the pKd (as a rule, the Kd on a negative log10 scale, so that one unit is a factor of ten) on Carbonic anhydrase 12 [2] was 7.77; at Carbonic anhydrase 1 [3], 6.66; on Carbonic anhydrase 12 [5], 7.23; at Carbonic anhydrase 9 [6] it was 9.70; at Carbonic anhydrase 2 [8], 9.23; on Carbonic anhydrase 9 [9], 8.04. The figures for the pKd at Carbonic anhydrase 7 [10] and at Carbonic anhydrase 13 [11] were 10.11 and 8.82, respectively. Moreover, the outcome at Carbonic anhydrase 7 [4] was inactive. For the same compound, the result on Carbonic anhydrase 13 [7] and at Carbonic anhydrase 7 [13] was Active. The “Dissociation rate constant (koff)” value at Carbonic anhydrase 12 [12] is listed as 1.1 ×10⁻² /s.

As to `CCCSc1c(F)c(F)c(S(N)(=O)=O)c(NC2CCCCCCC2)c1F`, the pKd on Carbonic anhydrase 7 [14] was 6.29; at Carbonic anhydrase 9 [16] it was 7.34; at Carbonic anhydrase 12 [2], 7.00; on Carbonic anhydrase 1 [3], 5.04; at Carbonic anhydrase 12 [5], 6.40; on Carbonic anhydrase 9 [6], 9.77. For the same compound, the negative-log Kd (pKd) is 6.35 at Carbonic anhydrase 2 [8]; 7.72 at Carbonic anhydrase 9 [21]; 7.57 on Carbonic anhydrase 9 [9]; 7.13 at Carbonic anhydrase 7 [10]; 7.48 on Carbonic anhydrase 13 [11]; 6.85 at Carbonic anhydrase 9 [23]. Besides, the negative-log Kd (pKd) on Carbonic anhydrase 12 [25] is 6.08; at Carbonic anhydrase 12 [26], 6.41; on Carbonic anhydrase 12 [27], 5.59. Moreover, the K at Carbonic anhydrase 9 [15] is 5.8 ×10⁴ /M/s; at Carbonic anhydrase 9 [1] it was 2.9 ×10⁵ /M/s; on Carbonic anhydrase 9 [20] it was 3.3 ×10⁵ /M/s; on Carbonic anhydrase 9 [22], 1.6 ×10⁵ /M/s. Moreover, the “Dissociation rate constant (koff)” value worked out at 6.2 ×10⁻³ /s at Carbonic anhydrase 9 [17], 7.9 ×10⁻³ /s on Carbonic anhydrase 9 [19] and 7.2 ×10⁻³ /s on Carbonic anhydrase 9 [24]. For the same compound, the “koff (dissociation rate constant)” value at Carbonic anhydrase 7 [18] was determined as 1 ×10⁻² /s. Also, the result at Carbonic anhydrase 13 [7] was Active.

On to `CCCS(=O)(=O)c1c(F)c(F)c(S(N)(=O)=O)c(F)c1NC1CCCCCCC1`, for which the negative-log Kd (pKd) was 7.40 at Carbonic anhydrase 7 [14]; 8.96 on Carbonic anhydrase 12 [2]; 6.48 on Carbonic anhydrase 1 [3]; 11.17 on Carbonic anhydrase 9 [6]; 7.70 at Carbonic anhydrase 2 [8]; 8.49 at Carbonic anhydrase 7 [10]. The pKd on Carbonic anhydrase 13 [11] was 8.66; at Carbonic anhydrase 13 [30], 7.82; on Carbonic anhydrase 2 [31], 7.00. In addition, the result at Carbonic anhydrase 12 [28] and at Carbonic anhydrase 9 [29] was Active. Moreover, at Carbonic anhydrase 7 [18], the “koff (dissociation rate constant)” value was 2 ×10⁻³ /s.

Turning to `CNc1c(F)c(S(N)(=O)=O)c(F)c(F)c1S(=O)(=O)CCc1ccccc1`, the Kd on Carbonic anhydrase 1 [32] worked out at 1 ×10⁻² /s. Further, the negative-log Kd (pKd) on Carbonic anhydrase 7 [14] was 7.35; at Carbonic anhydrase 12 [2], 7.00; on Carbonic anhydrase 1 [3], 7.60; on Carbonic anhydrase 1 [33], 7.60; at Carbonic anhydrase 12 [5], 7.02; at Carbonic anhydrase 9 [6] it was 8.70. In addition, the pKd was 8.62 on Carbonic anhydrase 2 [8]; 7.80 on Carbonic anhydrase 9 [9]; 8.51 at Carbonic anhydrase 7 [10]; 9.38 on Carbonic anhydrase 13 [11]; 8.19 at Carbonic anhydrase 2 [31]. Also, the K on Carbonic anhydrase 9 [1] worked out at 6.5 ×10⁶ /M/s; at Carbonic anhydrase 1 [35], 3.9 ×10⁵ /M/s. Also, the result on Carbonic anhydrase 7 [4] was inactive. For the same compound, the entries for the “koff (dissociation rate constant)” value on Carbonic anhydrase 7 [18] and on Carbonic anhydrase 9 [36] were 1.3 ×10⁻² /s and 1 ×10⁻¹ /s, respectively. Besides, the “Dissociation rate constant (koff)” value on Carbonic anhydrase 2 [34] was found to be 8.2 ×10⁻³ /s; at Carbonic anhydrase 12 [12], 1.4 ×10⁻¹ /s. Also, the outcome at Carbonic anhydrase 13 [7] was Active.

These data come from ChEMBL document CHEMBL3797037, “Kinetically Selective Inhibitors of Human Carbonic Anhydrase Isozymes I, II, VII, IX, XII, and XIII” (J Med Chem, 2016).
